In ChEMBL document CHEMBL1156059, “Thienopyrimidine-based P2Y12 platelet aggregation inhibitors” (Bioorg Med Chem Lett, 2009):

Assays:
[1] = Antiplatelet aggregatory activity in human platelet rich plasma assessed as inhibition of ADP-induced platelet aggregation; format: functional
How it was run: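 Human PRP was obtained by centrifuging whole blood at 200g for 15 min at room temperature, then adjusted to 300,000 platelets/µL with autologous platelet-poor plasma (2380g spin). Stirred PRP was mixed with compound, and aggregation was started with 20 µM ADP. Aggregation was read as the increase in light transmittance on a microplate spectrophotometer. Each concentration was run in duplicate.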

P2Y purinoceptor 12 [2] = molecular target: T1, P2Y purinoceptor 12 (Homo sapiens, UniProt Q9H244); test: Binding affinity to human recombinant P2Y12 receptor expressed on CHO cell membrane; format: cell membranes
How it was run: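 Competition binding against 33P 2-MeSADP (added as a 1 nM solution) on membranes from CHO cells transfected with recombinant human P2Y12. Membranes were used at 10, 1 or 0.3 µg/well depending on method. Buffer contained 0.02% BSA, ascorbic acid and protease inhibitors. Cold 2-MeSADP (1.5 µM solution) served as control. Compounds were run as a seven-point threefold series from 10 µM, in triplicate. Plates were incubated 1 h at room temperature, then GF/B filtered and scintillation counted.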

Homo sapiens = species on record: Homo sapiens; test: Ratio of Ki for human recombinant P2Y12 in presence of HSA and AGP to Ki for human recombinant P2Y12
How it was run: (§1)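 Same 33P 2-MeSADP filtration binding on recombinant human P2Y12 CHO membranes (1 or 0.3 µg/well), room temperature, 1 h. Membranes were prepared with 5X HSA (1.75%) and 5X AGP (0.075%). Compounds were run as a seven-point threefold series from 10 µM, in triplicate. Fold shift is the Ki with added protein divided by the Ki without protein.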

P2Y purinoceptor 12 [3] = molecular target: T1, P2Y purinoceptor 12; test: Binding affinity to human recombinant P2Y12 receptor expressed in CHO cell membrane in presence of HSA and human AGP; format: cell membranes; how it was run: as §1

T1 sequence (Q9H244 whole entry): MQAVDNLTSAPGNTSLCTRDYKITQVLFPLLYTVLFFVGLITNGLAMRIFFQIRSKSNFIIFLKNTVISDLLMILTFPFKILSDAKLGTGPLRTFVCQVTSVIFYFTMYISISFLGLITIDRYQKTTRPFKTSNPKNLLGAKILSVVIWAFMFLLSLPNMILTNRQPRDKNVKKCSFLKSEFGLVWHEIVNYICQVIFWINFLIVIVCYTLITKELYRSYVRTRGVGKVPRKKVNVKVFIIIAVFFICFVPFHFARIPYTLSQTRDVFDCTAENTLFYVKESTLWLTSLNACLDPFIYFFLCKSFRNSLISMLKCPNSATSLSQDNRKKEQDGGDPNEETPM

| SMILES | IC50 [1] [nM] | Ki (P2Y purinoceptor 12 [2]) [nM] | Ratio Ki (Homo sapiens) | Ki (P2Y purinoceptor 12 [3]) [nM] |
| --- | --- | --- | --- | --- |
| CCc1cc2c(N3CCN(C(=O)c4ccc(-c5ccccc5)cc4)CC3)nc(N3CCN(C(=O)C(F)(F)F)CC3)nc2s1 | > 100000 | 839 | 2 | 1810 |
| CCC(=O)N1CCN(c2nc(NC(=O)NCCC(=O)O)nc3sc(CC)cc23)CC1 | 16000 | 295 | 1.2 | 367 |
| CCc1cc2c(N3CCN(C(=O)C(C)C)CC3)nc(NC(=O)NCCC(=O)O)nc2s1 | 4000 | 36 | 1.3 | 46 |
| CCc1cc2c(N3CCN(C(=O)c4ccccc4)CC3)ncnc2s1 | – | 4400 | – | – |
| CCc1cc2c(N3CCN(C(=O)Cc4ccccc4)CC3)ncnc2s1 | 28000 | 660 | – | – |
| CCc1cc2c(N3CCN(C(=O)Cc4ccccc4)CC3)nc(NC(=O)NCCC(=O)O)nc2s1 | 16000 | 223 | 1 | 231 |
| CCc1cc2c(N3CCN(C(=O)CC(F)(F)F)CC3)nc(NC(=O)NCCC(=O)O)nc2s1 | 18000 | 177 | 1 | 172 |
| CCc1cc2c(N3CCN(C(=O)Cc4ccc(F)c(F)c4)CC3)nc(NC(=O)NCCC(=O)O)nc2s1 | 34000 | 68 | 2 | 140 |
| CCc1cc2c(N3CCN(C(=O)c4ccc(-c5ccccc5)cc4)CC3)nc(N3CC(O)C3)nc2s1 | 30000 | 27 | 11 | 297 |
| CCc1cc2c(N3CCN(C(=O)c4ccc(-c5ccccc5)cc4)CC3)nc(N3[C@@H](C(N)=O)CC[C@H]3C(N)=O)nc2s1 | 3000 | 4 | 5 | 21 |
| CCc1cc2c(N3CCN(C(=O)c4ccc(-c5ccccc5)cc4)CC3)nc(NCCC(=O)O)nc2s1 | 57000 | – | 15 | 122 |
| CCc1cc2c(N3CCN(C(=O)c4ccc(-c5ccccc5)cc4)CC3)nc(NC[C@@H](O)CO)nc2s1 | 11000 | 19 | 4 | 75 |
| CCc1cc2c(N3CCN(C(=O)c4ccc(-c5ccccc5)cc4)CC3)nc(N3CCCC(C(N)=O)C3)nc2s1 (stereo not drawn) | 73000 | 31 | 6.5 | 203 |
| CCc1cc2c(N3CCN(C(=O)c4ccc(-c5ccccc5)cc4)CC3)nc(NCCO)nc2s1 | 21000 | 37 | 4.4 | 163 |
| CCc1cc2c(N3CCN(C(=O)c4ccc(-c5ccccc5)cc4)CC3)nc(NC(=O)NCCC(=O)O)nc2s1 | 5000 | – | 3.3 | 10 |
| CCc1cc2c(N3CCN(C(=O)c4ccc(-c5ccccc5)cc4)CC3)nc(N3C[C@@H](O)C[C@H]3C(=O)O)nc2s1 | 4000 | 5 | 6 | 31 |

| SMILES | IC50 [1] [nM] | Ki (P2Y purinoceptor 12 [2]) [nM] | Ratio Ki (Homo sapiens) | Ki (P2Y purinoceptor 12 [3]) [nM] |
| --- | --- | --- | --- | --- |
| CCc1cc2c(N3CCN(C(=O)CCOc4ccccc4)CC3)nc(NC(=O)NCCC(=O)O)nc2s1 | 86000 | 213 | 3.7 | 783 |
| CCc1cc2c(N3CCN(C(=O)CC(F)(F)F)CC3)ncnc2s1 | 28000 | 2990 | – | – |
| CCc1cc2c(N3CCN(C(=O)c4ccc(-c5ccccc5)cc4)CC3)nc(N3CCNCC3)nc2s1 | 45000 | 410 | 1 | 397 |
| CCc1cc2c(N3CCN(C(=O)c4ccc(-c5ccccc5)cc4)CC3)ncnc2s1 | 7000 | 29 | – | – |
| CCc1cc2c(N3CCN(C(=O)CC(C)C)CC3)ncnc2s1 | 8000 | 2100 | – | – |
| CCc1cc2c(N3CCN(C(=O)C(F)(F)F)CC3)ncnc2s1 | 18000 | – | – | – |
| CCc1cc2c(N3CCN(C(=O)CCCCOc4ccccc4)CC3)ncnc2s1 | 4000 | – | – | – |
| CCc1cc2c(N3CCN(C(=O)c4ccc(-c5ccccc5)cn4)CC3)nc(NC(=O)NCCC(=O)O)nc2s1 | 42000 | 37 | 4.3 | 161 |
| CCc1cc2c(N3CCN(C(=O)Oc4cccc5ccccc45)CC3)ncnc2s1 | 1250 | 130 | – | – |
| CCc1cc2c(N3CCN(C(=O)c4ccc(-c5ccccc5)cc4)CC3)nc(N3CCC(N)CC3)nc2s1 | 40000 | 240 | 1.3 | 325 |
| CCc1cc2c(N3CCN(C(=O)c4ccc(-c5ccccc5)cc4)CC3)nc(NCCCO)nc2s1 | 56000 | 78 | 5.6 | 441 |
| CCc1cc2c(N3CCN(C(=O)COc4ccccc4)CC3)nc(NC(=O)NCCC(=O)O)nc2s1 | 25000 | 539 | 1.1 | 593 |
| CCc1cc2c(N3CCN(C(=O)c4ccc(-c5ccccc5)cc4)CC3)nc(N3CCC(O)C3)nc2s1 (stereo not drawn) | 37000 | 35 | 7 | 241 |
| CCc1cc2c(N3CCN(C(C)=O)CC3)nc(NC(=O)NCCC(=O)O)nc2s1 | 38000 | 460 | 0.8 | 380 |
| CCc1cc2c(N3CCN(C(=O)COc4cccc(OC)c4)CC3)nc(NC(=O)NCCC(=O)O)nc2s1 | 39000 | 191 | 2.3 | 447 |
